From ChEMBL document CHEMBL3120102, “Structure-based design, synthesis and biological evaluation of novel anthra[1,2-d]imidazole-6,11-dione homologues as potential antitumor agents” (2013)

Experiments:
Assay type in all cases: functional
[1] = system: NCI-H460; assay: Cytotoxicity against human NCI-H460 cells assessed as growth inhibition after 48 hrs by SRB assay; details: for GI50 / LC50 / TGI: NCI-H460, 48 h
Summary of the method: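 NCI 60-cell-line screen, five-dose stage: each cell line exposed for 48 h to five concentrations spanning five log steps; cellular protein measured by sulforhodamine B colorimetry. A time-zero cell control and plates without drug are used to derive GI50, TGI and LC50 from log-concentration dose-response curves.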

[2] = system: SN12C; assay: Cytotoxicity against human SN12C cells assessed as growth inhibition after 48 hrs by SRB assay; details: for CC50: read-out: LC50 (the source's name)
Summary of the method: (§1)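 NCI 60-cell-line screen, two stages. Five-dose testing at […]. Cellular protein measured by sulforhodamine B colorimetry after 48 h drug exposure. A time-zero control and drug-free plates are used to derive GI50, TGI and LC50 from dose-response curves plotted as log10 concentration per cell line.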

[3] = system: UACC-257; assay: (§2) Cytotoxicity against human UACC257 cells assessed as growth inhibition after 48 hrs by SRB assay; summary of the method: as §1
[4] = as §2; details: UACC-257, 48 h; summary of the method: as §1
[5] = system: SNB-75; assay: Cytotoxicity against human SNB75 cells assessed as growth inhibition after 48 hrs by SRB assay; details: for GI50 / LC50 / TGI: SNB-75, 48 h; summary of the method: as §1
[6] = system: CAKI-1; assay: Cytotoxicity against human CAKI-1 cells assessed as growth inhibition after 48 hrs by SRB assay
Summary of the method: (§3)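 NCI 60-cell-line five-dose screen at […]. Drug exposure was 48 h, followed by sulforhodamine B protein staining. GI50, TGI and LC50 were calculated against a time-zero control and untreated plates, with dose–response curves plotted from log10 concentration.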

[7] = system: HOP-62; assay: Cytotoxicity against human HOP62 cells assessed as growth inhibition after 48 hrs by SRB assay; details: for GI50 / LC50 (concentration killing 50% of cells relative to time zero) / TGI: HOP-62, 48 h; summary of the method: as §3
[8] = system: T47D; assay: Cytotoxicity against human T47D cells assessed as growth inhibition after 48 hrs by SRB assay; summary of the method: as §1
[9] = system: HOP-92; assay: Cytotoxicity against human HOP92 cells assessed as growth inhibition after 48 hrs by SRB assay; details: for GI50 / TGI / CC50: HOP-92, 48 h; for CC50: read-out: LC50 (the source's name); summary of the method: as §3
[10] = system: M14; assay: Cytotoxicity against human M14 cells assessed as growth inhibition after 48 hrs by SRB assay; details: for GI50 / LC50 / TGI: M14, 48 h; summary of the method: as §3
[11] = system: EKVX; assay: (§4) Cytotoxicity against human EKVX cells assessed as growth inhibition after 48 hrs by SRB assay; summary of the method: as §3
[12] = as §4; summary of the method: as §3

Row | Structure (SMILES) | growth inhibition (GI) [1] | TGI [1] [µM] | GI50 [2] [µM] | TGI [2] [µM] | growth inhibition (GI) [2] | CC50 [2] [µM] | growth inhibition (GI) [3] | GI50 [4] [µM] | TGI [4] [µM] | growth inhibition (GI) [5] | GI50 [5] [µM] | TGI [5] [µM] | growth inhibition (GI) [7] | GI50 [7] [µM] | TGI [7] [µM] | GI50 [8] [µM] | TGI [8] [µM] | growth inhibition (GI) [8] | growth inhibition (GI) [10] | GI50 [10] [µM] | further results
1 | CCCSc1nc2ccc3c(c2[nH]1)C(=O)c1ccccc1C3=O | Dose-dependent effect | > 100 | 14 | > 100 | Dose-dependent effect | > 100 | Dose-dependent effect | > 100 | > 100 | Dose-dependent effect | 2.64 | 6.43 | Dose-dependent effect | 1.94 | 4.27 | 2.66 | > 100 | Dose-dependent effect | Dose-dependent effect | > 100 | GI50 [1]: 44.7 µM; LC50 [1]: > 100 µM; LC50 [4]: > 100 µM; LC50 [5]: 98.1 µM; growth inhibition (GI) [6]: Dose-dependent effect; GI50 ([6]; CAKI-1, 48 h): 3.07 µM; LC50 ([6]; CAKI-1, 48 h): > 100 µM; TGI ([6]; CAKI-1, 48 h): > 100 µM; LC50 (concentration killing 50% of cells relative to time zero) [7]: 9.36 µM; LC50 [8]: > 100 µM; growth inhibition (GI) [9]: Dose-dependent effect; GI50 [9]: 15 µM; TGI [9]: > 100 µM; CC50 [9]: > 100 µM; LC50 [10]: > 100 µM; TGI [10]: > 100 µM; growth inhibition (GI) [11]: Dose-dependent effect; GI50 [12]: 64.9 µM; LC50 [12]: > 100 µM; TGI [12]: > 100 µM
2 | O=C1c2ccccc2C(=O)c2c1ccc1nc(SCCN3CCCC3)[nH]c21 | Dose-dependent effect | 4.77 | 5.96 | 19.6 | Dose-dependent effect | 46.1 | Dose-dependent effect | 18 | 31.9 | Dose-dependent effect | 12.3 | 25.2 | Dose-dependent effect | 18 | 33.2 | 17.5 | 40.3 | Dose-dependent effect | Dose-dependent effect | 8.24 | LC50 [4]: 56.8 µM; LC50 [5]: 51.5 µM; LC50 [8]: 92.8 µM; LC50 [10]: 47.9 µM; TGI [10]: 21.2 µM; growth inhibition (GI) [11]: Dose-dependent effect; TGI [12]: 26.5 µM
3 | CN(C)CCCSc1nc2ccc3c(c2[nH]1)C(=O)c1ccccc1C3=O | Dose-dependent effect | 12.8 | 3.26 | 16.5 | Dose-dependent effect | 40.6 | Dose-dependent effect | 19.8 | 34.1 | Dose-dependent effect | < 0.01 | < 0.01 | Dose-dependent effect | 5.9 | 21.2 | 8.73 | 24.8 | Dose-dependent effect | Dose-dependent effect | 7.05 | growth inhibition (GI) [6]: Dose-dependent effect; GI50 ([6]; CAKI-1, 48 h): 0.822 µM; TGI ([6]; CAKI-1, 48 h): 11 µM; TGI [10]: 20.7 µM; growth inhibition (GI) [11]: Dose-dependent effect; GI50 [12]: 4.2 µM; TGI [12]: 20.1 µM
4 | CCSc1nc2ccc3c(c2[nH]1)C(=O)c1ccccc1C3=O | Dose-dependent effect | > 100 | 10.3 | > 100 | Dose-dependent effect | > 100 | Dose-dependent effect | > 100 | > 100 | Dose-dependent effect | 10.1 | 84.9 | Dose-dependent effect | 25.9 | > 100 | 4.21 | > 100 | Dose-dependent effect | Dose-dependent effect | 5.62 | GI50 [1]: 5.49 µM; LC50 [1]: > 100 µM; LC50 [4]: > 100 µM; LC50 [5]: > 100 µM; LC50 (concentration killing 50% of cells relative to time zero) [7]: > 100 µM; LC50 [8]: > 100 µM; growth inhibition (GI) [9]: Dose-dependent effect; GI50 [9]: 90.6 µM; TGI [9]: > 100 µM; CC50 [9]: > 100 µM; LC50 [10]: > 100 µM; TGI [10]: > 100 µM; growth inhibition (GI) [11]: Dose-dependent effect; GI50 [12]: 2.13 µM; LC50 [12]: > 100 µM; TGI [12]: 29 µM
